# STAT3 activator: IL-6 driven STAT3 reporter potentiators, primary screen, U3A cells, luciferase, luminescence, MLSCN library; IL-6 STAT3-luciferase reporter; 100% = signal with IL-6 EC80 alone; activation (% of control), % at 5.6 µM; 190,000 tested, 0.91% active;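 active = activation above the screen-wide mean of compound activation plus 3 SD, cut at about 130% in these data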;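 note: 0% = background luminescence of wells with medium and substrate only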
#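 Material: human STAT1-deficient U3A cells with stable STAT3-luciferase reporter / Probe or stimulus: IL-6 stimulus at 33 ng/mL final / Schedule: 1 h compound pre-exposure, 6 h IL-6 stimulation, 37 °C / Technique: luminescence / Read-out basis: percent of IL-6-only median luminescence / Control set: IL-6-only high control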
# STAT1 act: STAT1 signaling activators, primary screen, cell-based, HTS, luciferase reporter; 200,000 tested, 2.6% active; NIH 3T3 STAT1-luciferase reporter, IFN-gamma, luminescence; 100% = IFN-gamma alone, no compound; activation (% of control), % at 5.5 µM;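 active = activation above the screen-wide mean activation plus 3 SD, cut at about 130% in these data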;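 note: raw ratio to IFN-gamma control signal so 100% means no change and 0% no light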
# STAT3 inh: IL-6 driven STAT3 reporter inhibitors, primary screen, U3A cells, luciferase, luminescence, MLSCN library; IL-6 STAT3-luciferase reporter; host cell line lacks STAT1; inhibition, % at 5.5 µM; 190,000 tested, 0.89% active; AID 862, 2007;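 active = inhibition above the mean inhibition across all screened compounds plus 3 SD, cut at about 44% in these data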;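 note: 0% = DMSO only wells and 100% = 100 µM nifuroxazide control wells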
# STAT1 blocker: STAT1 signaling inhibitors, primary screen, cell-based, HTS, luciferase reporter | 200,000 tested, 0.35% active | NIH 3T3 STAT1-luciferase reporter, IFN-gamma, luminescence | AID 920, 2007 | inhibition, % at 5.5 µM;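 active = inhibition above a set limit, the mean inhibition across all tested compounds plus 3 SD, cut at about 34% in these data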;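 note: 0% = IFN-gamma with DMSO and 100% = IFN-gamma with 300 µM nifuroxazide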
# NF-kB expr up: activators of NF-kB expression in neurons, primary screen, cell-based, HTS; 190,000 tested, 1.6% active; human neuronal cells, NF-kB reporter expression; active compounds read high; AID 1239, 2008; fold change at 12.5 µM; in the data active = fold change above about 3.3
# APP 5'UTR act: activators of APP 5'UTR luciferase reporter, primary screen, SH-SY5Y cells; SH-SY5Y APP 5'UTR luciferase reporter, luminescence; zero percent = DMSO vehicle wells; 190,000 tested, 1% active; AID 1276, 2008; activation, % at 2 µM;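 active = activation above a set limit, based on mean plus 3 SD of controls, cut at about 140% in these data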
# STAT1 act conf: STAT1 signaling activators, confirmation, cell-based, HTS, luciferase reporter. shares compounds with STAT1 act. activation (% of control), % at 5.7 µM. NIH 3T3 STAT1-luciferase reporter, IFN-gamma potentiation, luminescence; 100% = IFN-gamma EC80 alone, no compound. 1,200 tested, 97% active;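 active = activation above a set limit carried over from the earlier primary STAT1 screen, cut at about 140% in these data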;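 note: simple ratio to median IFN-gamma plus DMSO wells so 0% means no light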
# NFkB act: NF-kB reporter activators, TNF-alpha stimulated, counter-screen for STAT1 activator project, cell-based, HEK293T, luciferase luminescence | shares compounds with STAT1 act | 100% = TNF-alpha with vehicle only | activation (% of control), % at 5.7 µM | 1,200 tested, 43% active | AID 1306, 2008;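 active = activation above the mean of solvent-only control wells plus 3 SD, set per campaign, cut at about 130% in these data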;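 note: TNF-alpha given at a submaximal dose yielding about 80% of full reporter signal; values are well signal over median control so 100% means no change and 0% no light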
# STAT3 act 2: STAT3 reporter activation by STAT1 hits, confirmation, counter-screen for STAT1 activator project, U3A cells, luciferase, luminescence; AID 1316, 2008; 1,200 tested, 46% active; IL-6; cells lack STAT1; 100 = IL-6 alone, no compound effect; activation (% of control), % at 5.7 µM; shares compounds with STAT1 act;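 active = activation above the solvent-only control well mean plus 3 SD, set per plate batch, cut at about 110% in these data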;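 note: 0% = no luminescence and 100% = median IL-6 plus DMSO wells; higher means more STAT3 reporter activation so hits are non-selective activators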
# * = called active by the depositor; x = not tested or not shown. A selection: hits, their analogues and other compounds. The true share with any hit is near 4.9%.
SMILES,STAT3 activator,STAT1 act,STAT3 inh,STAT1 blocker,NF-kB expr up,APP 5'UTR act,STAT1 act conf,NFkB act,STAT3 act 2
c1ccc2oc(-c3ccc4nc[nH]c4c3)nc2c1,93,151*,9,-56,5.2*,138*,205*,135*,97
COc1ccc(Nc2oc(-c3cccs3)nc2C#N)cc1,95,151*,8,-56,2.4,72,160*,120,94
CCCCNC(=O)CSc1nc2ccccc2c(=O)n1C1CCCC1,100,99,2,1,0.96,5,x,x,x
COc1ccc(OCCSc2ncccn2)cc1,102,154*,0,-51,4.1*,160*,181*,127,120*
Cc1cccc(NC(=O)c2cc([N+](=O)[O-])ccc2N2CCCCC2)n1,100,102,4,-6,2.1,6,x,x,x
CCCCS(=O)(=O)/C=C\C=C/S(=O)(=O)CCCC,90,307*,16,-226,0.13,-98,210*,121,99
Cc1ccc(OCCCC(=O)Nc2nnc(C3CCCO3)s2)c(C)c1 (centres undefined),102,107,2,-9,1.3,6,x,x,x
CC(=O)c1ccc(NC(=O)c2ccc(NC(=O)CCS(=O)(=O)c3cccs3)cc2)cc1,116,157*,-11,-64,1.1,-10,169*,121,113*
COc1cc2c(cc1OC)CN(C(C)C(=O)N1CCc3ccccc31)CC2 (centres undefined),106,105,-11,-6,0.86,-2,x,x,x
CCN(CC(=O)NCc1ccc(F)cc1)c1ccc(S(C)(=O)=O)cc1[N+](=O)[O-],106,101,-2,-3,x,11,x,x,x
Cc1sc(NC(=O)C(C)C)c(C(=O)Nc2ccccc2)c1C,98,99,9,2,1.3,6,x,x,x
COc1ccc(-c2csc(N3CCC(c4ccccc4)C3)n2)cc1 (centres undefined),90,104,12,-5,1.9,0,x,x,x
O=C1OC(Cc2ccccn2)C(O)=C1C1=NCCCCN1 (centres undefined),103,152*,-3,-58,2.1,105,151*,115,114*
COc1ccc(NC(=O)c2noc3c2CCCCC3)cc1,91,169*,18,-78,6.7*,166*,212*,138*,102
O=c1c2ccccc2nnn1CSc1ccccc1,78,165*,25,-72,4.3*,158*,192*,109,100
CN(C)S(=O)(=O)c1ccc(/C(O)=C2/C(=O)C(=O)N(Cc3cccnc3)C2c2cccs2)cc1 (centres undefined),82,107,25,-10,x,-19,x,x,x
CCOC(=O)C1=C(CSc2nc(CC)c(C)cc2C#N)OC(N)=C(C#N)C1c1ccccc1 (centres undefined),102,87,4,14,0.96,11,x,x,x
CCOc1ccc(-c2nnc(-c3ccc(OC)cc3)o2)cc1,95,105,8,-8,1.6,7,x,x,x
Cc1c(C(=O)Nc2cccc([N+](=O)[O-])c2)csc1-c1ccccc1,116,165*,-8,-72,3.8*,194*,238*,128,139*
O=C(/C=C/c1cccc(F)c1)Nc1nccs1,96,151*,12,-55,3.6*,104,175*,137*,112*

# From PubChem
